The source of these data is ChEMBL document CHEMBL1157747, “Discovery, structure-activity relationships, pharmacokinetics, and efficacy of glucokinase activator (2R)-3-cyclopentyl-2-(4-methanesulfonylphenyl)-N-thiazol-2-yl-propionamide (RO0281675)” (J Med Chem, 2010).

The source made the active and inactive calls. The rule behind the calls is not given here.

Test system in one data set: not listed separately
Put plainly: Oral bioavailability in CD rat at 30 mg/kg. The data set is classed as ADME, organism-based. To be noted: in vivo.
A word on the bioavailability: it is the share of a dose that reaches the circulation, judged against a reference dose that is usually intravenous. Low readings indicate little systemic uptake, high ones much systemic uptake. The compound `CNC(=O)NC(=O)[C@H](CC1CCCC1)c1ccc(Cl)c(Cl)c1` yielded a bioavailability of 13%.

A further data set deals with Glucokinase (Homo sapiens). Put plainly: Activity of glucokinase up to 10 uM.
Settings: not given
As to `CNC(=O)NC(=O)[C@@H](CC1CCCC1)c1ccc(Cl)c(Cl)c1`, the outcome was inactive.

The next data set deals with Glucokinase (Homo sapiens). As to the kind of experiment: Activity of glucokinase assessed as stimulatory concentration required to increase 1.5 fold enzymatic activity.
Settings: not given
`COC(=O)Cc1csc(NC(=O)C(CC2CCCC2)c2ccc(Cl)c(Cl)c2)n1` (stereo unspecified): the Activity was 0.82 µM.
Still for that read-out and setting: under `O=C(Nc1nccs1)C(CC1CCCC1)c1cccc(Cl)c1` (stereo unspecified) stands 1.7 µM; under `CCNC(=O)NC(=O)C(CC1CCCC1)c1ccc(Cl)c(Cl)c1` (stereo unspecified), 0.53 µM.
On the same count and under the same terms, then `CNC(=O)NC(=O)C(CC1CCCC1)c1cccc(S(=O)(=O)C(F)(F)F)c1` (stereo unspecified), with 1 µM; and `CNC(=O)NC(=O)C(CC1CCCC1)c1ccc([N+](=O)[O-])cc1` (stereo unspecified), with 5.4 µM.
The same measure, in the same setting: under `O=C(Nc1nc(CO)cs1)C(CC1CCCC1)c1ccc(Cl)c(Cl)c1` (stereo unspecified) stands 0.99 µM.
In the case of `CSc1ccc(C(CC2CCCC2)C(=O)Nc2nccs2)cc1` (stereo unspecified), the Activity turned out to be 2.2 µM.
Same read-out and setting: then `O=C(Nc1nccs1)C(CC1CCCC1)c1ccc(SC(F)(F)F)cc1` (stereo unspecified), with 1.8 µM; and `CNC(=O)NC(=O)C(CC1CCCC1)c1ccc(S(=O)(=O)C(F)(F)F)cc1` (stereo unspecified), with 0.3 µM.
For `O=C(O)c1cnc(NC(=O)C(CC2CCCC2)c2ccc(Cl)c(Cl)c2)s1` (stereo unspecified), the Activity was determined as 26 µM.
The same measure, in the same setting: then `O=C(O)Cc1csc(NC(=O)C(CC2CCCC2)c2ccc(Cl)c(Cl)c2)n1` (stereo unspecified), with 8 µM.
On the same count and under the same terms, then `O=C(Nc1ncc(CO)s1)C(CC1CCCC1)c1ccc(Cl)c(Cl)c1` (stereo unspecified), with 0.75 µM; and `CC(C)CC(C(=O)NC(N)=O)c1ccc(Cl)c(Cl)c1` (stereo unspecified), with 29 µM.
For `CNC(=O)NC(=O)C(CC(C)C)c1ccc(Cl)c(Cl)c1` (stereo unspecified), the Activity stood at 6 µM.
Still for that read-out and setting: then `CNC(=O)NC(=O)C(CC1CCCCC1)c1ccc(Cl)c(Cl)c1` (stereo unspecified), with 1.4 µM; and `NC(=O)NC(=O)C(CC1CCCCCC1)c1ccc(Cl)c(Cl)c1` (stereo unspecified), with 12 µM; and `O=C(O)c1csc(NC(=O)C(CC2CCCC2)c2ccc(Cl)c(Cl)c2)n1` (stereo unspecified), with 29 µM.
On the same count and under the same terms, then `CNC(=O)NC(=O)C(CC1CCCC1)c1ccc(SC(F)(F)F)cc1` (stereo unspecified), with 1.4 µM.
The same measure, in the same setting: under `CNC(=O)NC(=O)C(CC1CCCC1)c1ccc(F)c(F)c1` (stereo unspecified) stands 8.5 µM.
For `COC(=O)c1cnc(NC(=O)C(CC2CCCC2)c2ccc(Cl)c(Cl)c2)s1` (stereo unspecified), the Activity was found to be 0.92 µM.
Same read-out and setting: then `O=C(Nc1nccs1)C(CC1CCCC1)c1ccc([N+](=O)[O-])cc1` (stereo unspecified), with 0.84 µM; and `Cc1csc(NC(=O)C(CC2CCCC2)c2ccc(Cl)c(Cl)c2)n1` (stereo unspecified), with 1.2 µM; and `CCOC(=O)CCNC(=O)NC(=O)C(CC1CCCC1)c1ccc(Cl)c(Cl)c1` (stereo unspecified), with 8.4 µM.
`NC(=O)NC(=O)C(CC1CCC1)c1ccc(Cl)c(Cl)c1` (stereo unspecified): the Activity is 10 µM.
Same read-out and setting: then `NC(=O)NC(=O)C(CC1CCCC1)c1ccc(Cl)c(Cl)c1` (stereo unspecified), with 4.4 µM; and `CNC(=O)NC(=O)C(CC1CCCC1)c1ccc(S(C)(=O)=O)cc1` (stereo unspecified), with 1.5 µM.
On the same count and under the same terms, then `Cc1nc(NC(=O)C(CC2CCCC2)c2ccc(Cl)c(Cl)c2)sc1C` (stereo unspecified), with 1.6 µM.
On the same count and under the same terms, under `O=C(O)CNC(=O)NC(=O)C(CC1CCCC1)c1ccc(Cl)c(Cl)c1` (stereo unspecified) stands “inactive”; under `CNC(=O)NC(=O)C(CC1CCCC1)c1ccc(Br)cc1` (stereo unspecified), 3.8 µM; under `Cc1cnc(NC(=O)C(CC2CCCC2)c2ccc(Cl)c(Cl)c2)s1` (stereo unspecified), 0.64 µM.
In the case of `O=C(Nc1nccs1)C(CC1CCCC1)c1ccc(S(=O)(=O)C(F)(F)F)cc1` (stereo unspecified), the Activity worked out at 0.19 µM.
Same read-out and setting: under `CNC(=O)NC(=O)[C@H](CC1CCCC1)c1ccc(Cl)c(Cl)c1` stands 0.41 µM.

Test system in another data set: not listed separately
Put plainly: Cmax in CD rat at 30 mg/kg, po. The data set is classed as ADME, organism-based. More on the design: dose 30 mg/kg, route oral. To be noted: in vivo.
What is called Cmax is the maximum level reached in the sampled fluid or tissue. In turn, `CNC(=O)NC(=O)[C@H](CC1CCCC1)c1ccc(Cl)c(Cl)c1` returned a Cmax of 0.471 µg/mL.

Another data set concerns Glucokinase (Homo sapiens). Put plainly: Activity of glucokinase at 30 uM.
Settings: not given
Regarding `CNC(=O)NC(=O)[C@@H](CC1CCCC1)c1ccc(Cl)c(Cl)c1`, the result was inactive.

Test system in a further data set: not listed separately
As to the kind of experiment: AUC (0 to infinity) in CD rat at 5 mg/kg, iv. Also on record: time infinity, dose 5 mg/kg, route intravenous. The data set is classed as ADME, organism-based. To be noted: plasma.
The AUC(0-inf) is the area under the concentration-time curve extrapolated to infinity. Low values mean less exposure, high ones more exposure. `CNC(=O)NC(=O)[C@H](CC1CCCC1)c1ccc(Cl)c(Cl)c1` showed an AUC(0-inf) of 1880 ng·h/mL.

Test system in another data set: not listed separately
As to the kind of experiment: Tmax in CD rat at 30 mg/kg, po. Type of data set: ADME, organism-based. Also on record: dose 30 mg/kg, route oral. To be noted: in vivo.
As usually defined, the Tmax is the time from dosing to the highest level. As to `CNC(=O)NC(=O)[C@H](CC1CCCC1)c1ccc(Cl)c(Cl)c1`, the Tmax worked out at 3.3 h.

Test system in the next data set: not listed separately
As to the kind of experiment: Oral bioavailability in CD rat at 10 mg/kg. Type of data set: ADME, organism-based. To be noted: in vivo.
Consider `CNC(=O)NC(=O)[C@H](CC1CCCC1)c1ccc(Cl)c(Cl)c1`, for which the bioavailability came out at 12%.

Test system in another data set: not listed separately
As to the kind of experiment: Clearance in CD rat at 5 mg/kg, iv. Type of data set: ADME, organism-based. Also on record: dose 5 mg/kg, route intravenous. To be noted: in vivo.
One may read the clearance as a measure of how efficiently the substance is removed, as volume per time. A lower clearance goes with a low capacity for elimination. `CNC(=O)NC(=O)[C@H](CC1CCCC1)c1ccc(Cl)c(Cl)c1` registered a clearance of 43.5 mL/min/kg.

Test system in a further data set: not listed separately
Put plainly: Tmax in CD rat at 10 mg/kg, po. Type of data set: ADME, organism-based. More on the design: dose 10 mg/kg, route oral. To be noted: in vivo.
For the compound `CNC(=O)NC(=O)[C@H](CC1CCCC1)c1ccc(Cl)c(Cl)c1`, the Tmax amounted to 1.4 h.

The subject of a further data set is Pancreatic islet. Put plainly: […] of glucose-stimulated insulin secretion in C57BL/6J mouse isolated pancreatic islets cells after 4 to 5 days.
Settings: not given
As for `CNC(=O)NC(=O)[C@H](CC1CCCC1)c1ccc(Cl)c(Cl)c1`, the Activity result is “Dose-dependent effect”.

A further data set concerns Glucokinase (Homo sapiens). Put plainly: Activation of glucokinase assessed as increase in Vmax at 1 uM relative to control.
Settings: not given
For `CNC(=O)NC(=O)[C@H](CC1CCCC1)c1ccc(Cl)c(Cl)c1`, the fold change (FC) was 1.4.

The next data set relates to Glucokinase (Homo sapiens). Put plainly: Activation of glucokinase assessed as […] in Km at 20 uM relative to control.
Settings: not given
Consider `CNC(=O)NC(=O)[C@H](CC1CCCC1)c1ccc(Cl)c(Cl)c1`, for which the fold change (FC) was found to be 0.22.

A further data set deals with Mus musculus. Put plainly: Reduction in glucose AUC in C57BL/6J mouse at 50 mg/kg, po pretreated 30 mins by oral glucose tolerance test relative to control.
Settings: not given
The data set is classed as functional, organism-based. More on the design: dose 50 mg/kg. A digest of the protocol:
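Male C57BL/6J mice got a single oral 50 mg/kg dose and underwent an oral glucose tolerance test. Fasting glucose and glucose tolerance were compared with vehicle-treated animals. Values are mean ± STD, n = 6 per time point; Student's t test, P < 0.05.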
Take `CNC(=O)NC(=O)[C@H](CC1CCCC1)c1ccc(Cl)c(Cl)c1`: the outcome was Active.

Test system in a further data set: not listed separately
Put plainly: AUC (0 to infinity) in CD rat at 10 mg/kg, po. The data set is classed as ADME, organism-based. Also on record: time infinity, dose 10 mg/kg, route oral. To be noted: plasma.
On to `CNC(=O)NC(=O)[C@H](CC1CCCC1)c1ccc(Cl)c(Cl)c1`, for which the AUC(0-inf) is 455 ng·h/mL.

Another data set has as its system Glucokinase (Homo sapiens). As to the kind of experiment: Activation of glucokinase assessed as […] in Km at 1 uM relative to control.
Settings: not given
As to `CNC(=O)NC(=O)[C@H](CC1CCCC1)c1ccc(Cl)c(Cl)c1`, the fold change (FC) is 0.66.

The next data set has as its system Glucokinase (Homo sapiens). As to the kind of experiment: Activation of glucokinase at 20 uM relative to control.
Settings: not given
For `CNC(=O)NC(=O)[C@H](CC1CCCC1)c1ccc(Cl)c(Cl)c1`, the fold change (FC) stood at 1.7.

Test system in the next data set: not listed separately
Put plainly: Volume of distribution at steady state in CD rat at 5 mg/kg, iv. Type of data set: ADME, organism-based. Also on record: dose 5 mg/kg, route intravenous. The settings on record: in vivo, read-out: Vdss.
`CNC(=O)NC(=O)[C@H](CC1CCCC1)c1ccc(Cl)c(Cl)c1`: the Vd was found to be 4.21 L/kg.

Test system in the next data set: not listed separately
Put plainly: AUC (0 to infinity) in CD rat at 30 mg/kg, po. Type of data set: ADME, organism-based. Also on record: time infinity, dose 30 mg/kg, route oral. The settings on record: plasma.
With `CNC(=O)NC(=O)[C@H](CC1CCCC1)c1ccc(Cl)c(Cl)c1`, the AUC(0-inf) was found to be 1460 ng·h/mL.

Test system in the next data set: not listed separately
Put plainly: Cmax in CD rat at 10 mg/kg, po. The data set is classed as ADME, organism-based. More on the design: dose 10 mg/kg, route oral. The settings on record: in vivo.
`CNC(=O)NC(=O)[C@H](CC1CCCC1)c1ccc(Cl)c(Cl)c1` came in with a Cmax of 133 µg/mL.
